Data: ChEMBL document CHEMBL1138713 (Bioorg Med Chem Lett, 2004)

System: Trypanosoma cruzi
Assay: Ability to cause lysis of trypomastigote form of Trypanosoma cruzi was determined
Type: functional, organism-based
Summary of the method: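 Bloodstream trypomastigotes (Y strain) harvested from mice inoculated intraperitoneally with 10⁵ parasites; assay in Dulbecco's modified Eagle medium; DMSO stocks, final solvent ≤0.5%.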

SMILES | IC50 [µM]
Cn1c([N+](=O)[O-])cnc1-c1nnc(N/N=C/c2ccc(O)cc2)s1 | 11.6
Cn1c([N+](=O)[O-])cnc1-c1nnc(N/N=C/c2ccc(Br)cc2)s1 | 17
Cn1c([N+](=O)[O-])cnc1-c1nnc(N/N=C/c2cc(C(C)(C)C)c(O)c(C(C)(C)C)c2)s1 | 33.2
Cn1c([N+](=O)[O-])cnc1-c1nnc(N/N=C/c2ccc([N+](=O)[O-])cc2)s1 | 22
Cn1c([N+](=O)[O-])cnc1-c1nnc(N/N=C/c2ccc(OC(F)(F)F)cc2)s1 | > 200
Cn1c([N+](=O)[O-])cnc1-c1nnc(N/N=C/c2ccc3c(c2)OCO3)s1 | > 200
O=[N+]([O-])c1ccc(/C=N/Nc2nnc(-c3ccccc3)s2)cc1 | > 200
COc1cccc(/C=N/Nc2nnc(-c3ncc([N+](=O)[O-])n3C)s2)c1O | > 200
Oc1ccc(/C=N/Nc2nnc(-c3ccccc3)s2)cc1O | 63.4
Cn1c([N+](=O)[O-])cnc1-c1nnc(N/N=C\c2ccc(O)c(O)c2)s1 [BRAZILIZONE A] | 5.3
Cn1c([N+](=O)[O-])cnc1-c1nnc(N/N=C/c2ccc(F)cc2)s1 | > 200
COc1ccc(/C=N/Nc2nnc(-c3ncc([N+](=O)[O-])n3C)s2)cc1O | 50.5
COc1cc(/C=N/Nc2nnc(-c3ncc([N+](=O)[O-])n3C)s2)ccc1O | > 200
C(=N\Nc1nnc(-c2ccccc2)s1)/c1ccccc1 | > 200
Cn1c([N+](=O)[O-])cnc1-c1nnc(N/N=C/c2ccccc2O)s1 | 54.2
Oc1ccccc1/C=N/Nc1nnc(-c2ccccc2)s1 | > 200
Cn1c([N+](=O)[O-])cnc1-c1nnc(N/N=C/c2ccc(Cl)cc2)s1 | 38.4
CC(C)(C)c1cc(/C=N/Nc2nnc(-c3ccccc3)s2)cc(C(C)(C)C)c1O | 136
Oc1ccc(/C=N/Nc2nnc(-c3ccccc3)s2)cc1 | > 200
Cn1c([N+](=O)[O-])cnc1-c1nnc(N/N=C/c2ccccc2)s1 | > 200
COc1ccc(/C=N/Nc2nnc(-c3ncc([N+](=O)[O-])n3C)s2)cc1 | > 200
